CAL PDZ FP-1 – blocks peptide binding to human CAL PDZ domain. inhibition, % at 20 µM. AID 504414. Q9HD26. 330,000 compounds, 0.02% hits. purified CAL PDZ, TMR-peptide fluorescence polarization, 1 h;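 active = highest replicate inhibition of at least 40%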
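Read-out basis: mP drop reported as inhibition | Assay system: Tagged CAL PDZ protein CerCALP, purified | Benchmarks: Unlabelled peptide for full inhibition, DMSO wells as neutral | Schedule: 1 h incubation at room temperature before polarization reading | Buffer or medium: Sodium phosphate/NaCl buffer pH 7.4 with TCEP, IgG, Thesit | Doses: Single point, 20 µM | Measured by: Fluorescence polarization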
DENV2 CPE – protects cells from dengue virus 2 cytopathic effect; DENV2-infected cells, cytopathic effect rescue, plate reader; CPE inhibition, % at 9.99 µM; AID 651640; 350,000 compounds, 1.7% hits; in the data active = CPE inhibition above about 20%, passing the limit was not always enough; inconclusive = no clear call, values can overlap the other calls; tested in BHK-21 cells
S100A4 MyoIIA – inhibitors of human S100A4 binding to myosin IIA peptide; inhibition, % at 10.7 µM; S100A4/TAMRA-MyoIIA peptide fluorescence polarization; 360,000 compounds, 0.14% hits;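 active = mean inhibition of at least 70% across replicates, with every replicate also reaching that level; inconclusive = mean inhibition reaches 70% but some replicates fall short; inactive = mean inhibition below 70%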
Target sequence (P26447 whole entry, looked up): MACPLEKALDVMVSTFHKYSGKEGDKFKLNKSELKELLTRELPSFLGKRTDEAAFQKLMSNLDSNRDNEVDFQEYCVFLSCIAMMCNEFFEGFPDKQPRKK
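Test system – S100A4 monomer (human) · Compound – single-point compound testing · Schedule – 5 min incubation before reading · Probe or stimulus – TAMRA-labelled myosin IIA heavy-chain peptide probe, 5 nM · Benchmarks – neutral control DMSO, positive control TFP · Medium – Calcium-containing HEPES buffer, pH 7.2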
SIRT5 inh – inhibitors of human sirtuin-5 desuccinylase; Q9NXA8; Purified SirT5, succinyl-peptide AMC, trypsin-coupled fluorescence; inhibition, % at 15 µM; 330,000 compounds, 1.1% hits; AID 652115; in the data active = inhibition above about 15%; inconclusive = no clear call, values can overlap the other calls
Target sequence (Q9NXA8 whole entry, looked up): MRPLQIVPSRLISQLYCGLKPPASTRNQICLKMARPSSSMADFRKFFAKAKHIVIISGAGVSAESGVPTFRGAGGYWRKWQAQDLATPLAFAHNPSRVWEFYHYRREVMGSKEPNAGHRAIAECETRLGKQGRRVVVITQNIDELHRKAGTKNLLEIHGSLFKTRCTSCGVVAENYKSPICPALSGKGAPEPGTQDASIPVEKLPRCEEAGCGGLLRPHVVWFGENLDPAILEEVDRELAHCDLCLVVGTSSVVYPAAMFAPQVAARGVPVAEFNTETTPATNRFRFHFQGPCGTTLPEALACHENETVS
ERAP1 inh – blocks human ERAP1 aminopeptidase activity; Q9NZ08; recombinant ERAP1, Leu-AMC fluorescence, 60 min; inhibition, % at 10.7 µM; 340,000 compounds, 0.15% hits; AID 652197;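 active = mean replicate inhibition of at least 30%, or all replicates individually reaching that 30% level; inactive = mean below 30% and not every replicate reaching it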
CAL PDZ FP-2 – CAL PDZ (human) peptide binding inhibition; Q9HD26; purified CAL PDZ, TMR-peptide fluorescence polarization, 1 h; inhibition, % at 24.9 µM; 300,000 compounds, 0.92% hits;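 active = mean inhibition of at least 30% with at least half of replicates also reaching 30%; inconclusive = no clear call, values can overlap the other calls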
Of the large screens only hits and unclear results are named; the others gave an inactive call. A selection: hits, their analogues and other compounds. The true share with any hit is near 2.9%.

CC(=O)N(C)C[C@H]1[C@@H](c2ccc(C#CC(C)C)cc2)[C@@H](CO)N1C(=O)C1CCC1	none (no result: CAL PDZ FP-1, CAL PDZ FP-2)
Cc1ccc(S(=O)(=O)N2[C@@H](c3ccc(C(C)(C)C)cc3)C(C(=O)O)=CC[C@H]2c2cccc(Cl)c2)cc1	none
C/C=C/c1ccc([C@@H]2[C@@H](CN(CC(C)C)C(C)=O)N(C(C)=O)[C@H]2CO)cc1	none (no result: CAL PDZ FP-1, CAL PDZ FP-2)
C[C@@H]1CN([C@@H](C)CO)C(=O)c2c(c3ccccc3n2C)-c2ccccc2CO[C@@H]1CN(C)C(=O)CCC(F)(F)F	none (no result: CAL PDZ FP-1, CAL PDZ FP-2)
C[C@@H]1CN([C@@H](C)CO)C(=O)c2cc(NC(=O)CCCN(C)C)ccc2O[C@@H]1CN(C)Cc1ccc(Cl)c(Cl)c1	none (no result: CAL PDZ FP-1, CAL PDZ FP-2)
C[C@H]1CN([C@@H](C)CO)S(=O)(=O)c2ccc(C#CCN(C)C)cc2O[C@H]1CN(C)CC1CC1	none (no result: CAL PDZ FP-1, CAL PDZ FP-2)
COC(=O)[C@]12CCCCC=C1N(Cc1cccc3ccccc13)C(=O)[C@H](CC(=O)NCC1CCCCC1)C2	SIRT5 inh 22 (no result: CAL PDZ FP-1, CAL PDZ FP-2)
CCCC(=O)Nc1ccc2c(c1)C(=O)N(C)[C@@H]1CC[C@H](CC(=O)N3CCc4ccccc4C3)O[C@H]1CO2	none (no result: CAL PDZ FP-1, S100A4 MyoIIA, SIRT5 inh, ERAP1 inh, CAL PDZ FP-2)
FC(F)(F)c1ccc(Cl)c(NC(=S)N/N=C/c2ccccc2Cl)c1	SIRT5 inh 28 (no result: CAL PDZ FP-1, ERAP1 inh, CAL PDZ FP-2)
Cc1ccccc1-c1ccc([C@@H]2[C@@H](CO)N3CCCCN(CC4CC4)C[C@H]23)cc1	DENV2 CPE 52 (no result: CAL PDZ FP-1, CAL PDZ FP-2)
Cc1ccc(OCC(=O)N2CC(C)OC(C)C2)c([N+](=O)[O-])n1 (stereo unspecified)	CAL PDZ FP-2 46
COc1cc(C(=O)NCC2CCCCC2)cc(OC)c1OC	CAL PDZ FP-2 65
COc1ccccc1NC(=O)CNC(c1ccccc1)c1ccccc1	CAL PDZ FP-2 33
C/C(=N\NC(=O)C1CC1c1ccccc1)c1cccc([N+](=O)[O-])c1 (stereo unspecified)	none (no result: DENV2 CPE, S100A4 MyoIIA, SIRT5 inh, ERAP1 inh)
C[C@H]1CN([C@@H](C)CO)C(=O)c2cc(-c3cccnc3)cnc2O[C@H]1CN(C)C	DENV2 CPE 73 (no result: CAL PDZ FP-1, CAL PDZ FP-2)
COc1ccc(-n2nnnc2/C=C/Nc2cc(C(F)(F)F)ccc2OC)cc1	CAL PDZ FP-2 105
C/C=C/c1ccc([C@@H]2[C@@H](CO)N3C(=O)CN(C(=O)Nc4ccccc4F)C[C@@H]23)cc1	none (no result: CAL PDZ FP-1, CAL PDZ FP-2)
CCCN(CCC)CCN1CCN(C(=O)[C@H](CCc2ccccc2)NC(=O)[C@H]2O[C@@H](n3cnc4c(N)ncnc43)[C@H](O)[C@@H]2O)CC1	SIRT5 inh 29 (no result: CAL PDZ FP-1, CAL PDZ FP-2)
COc1ccc(-n2nnnc2/C=C\Nc2ccccc2C(=O)c2ccccc2)cc1	none (no result: DENV2 CPE, S100A4 MyoIIA, SIRT5 inh, ERAP1 inh)
Cc1ccc(C(=O)c2c3ccc(C(F)(F)F)cc3[n+]([O-])n2CCCN)cc1	none (no result: SIRT5 inh)
O=C(CN1C(=O)C2CC=CCC2C1=O)Nc1nc2ccccc2[nH]1 (stereo unspecified)	CAL PDZ FP-2 47 (no result: CAL PDZ FP-1, DENV2 CPE, S100A4 MyoIIA, SIRT5 inh, ERAP1 inh)
COc1ccc(C(C)=O)cc1CSc1nnc(Nc2ccccc2)s1	none (no result: DENV2 CPE, S100A4 MyoIIA, SIRT5 inh, ERAP1 inh)
CN(C(=O)COC(=O)/C=C/c1ccc2ccccc2n1)c1c(N)n(Cc2ccccc2)c(=O)[nH]c1=O	none
C/C(CC(=O)Nc1cccnc1)=N\NC(=O)c1ccc([N+](=O)[O-])c(Cl)c1	none
COCC(=O)N1[C@@H](C#N)[C@H](c2ccc(-c3cccc(F)c3)cc2)[C@@H]1CO	DENV2 CPE inconclusive, S100A4 MyoIIA 116.2 (no result: CAL PDZ FP-1, CAL PDZ FP-2)
NCCCn1c(C(=O)c2cc(Cl)c(N)c(Cl)c2)c2ccccc2[n+]1[O-]	SIRT5 inh 40
C[C@]12C(=O)N(c3ccccc3)C(=O)N1[C@@H]1c3ccccc3OC[C@@H]1[C@H]2c1ccccc1	DENV2 CPE 97 (no result: SIRT5 inh)
CCCN1C[C@H](C)[C@@H](OC)CN(C)C(=O)c2ccc(NC(=O)C3CC3)cc2OC[C@@H]1C	none (no result: CAL PDZ FP-1, CAL PDZ FP-2)
C=CCC[C@H](Cc1ccc(F)cc1)C(=O)OC[C@@H](Cc1c[nH]c2ccccc12)NC(=O)[C@@H](CC=C)CC(=O)N(CCO)Cc1ccccc1	DENV2 CPE 20.9 (no result: SIRT5 inh, ERAP1 inh)
C[C@@H]1CCCCO[C@H](CN(C)C(=O)CCCN(C)C)[C@@H](C)CN([C@@H](C)CO)C(=O)c2cc(N(C)C)ccc2O1	SIRT5 inh 16 (no result: CAL PDZ FP-1, CAL PDZ FP-2)
COC1=C/C(=C/c2c(N)n3nc(CC(=O)N4CCCC4)sc3nc2=O)C=CC1=O	SIRT5 inh 30
FC(F)(F)c1cc(-c2ccccc2)nc(N2CCCCC2)n1	none (no result: DENV2 CPE, S100A4 MyoIIA, SIRT5 inh, ERAP1 inh)
CO[C@@H]1CN(C)C(=O)c2ccc(NC(=O)C3CCCCC3)cc2OC[C@H](C)NC[C@H]1C	none (no result: CAL PDZ FP-1, CAL PDZ FP-2)
CC(=O)C1CN(S(=O)(=O)c2ccc(C)cc2)C(c2ccccc2)CC1C (stereo unspecified)	DENV2 CPE 39 (no result: CAL PDZ FP-1, CAL PDZ FP-2)
Cc1ncc[nH]1	DENV2 CPE 57 (no result: SIRT5 inh)
Cc1ccc(C(=O)c2c3ccc([N+](=O)[O-])cc3[n+]([O-])n2CCCN)cc1	DENV2 CPE 21
O=C(NCc1ccc(F)cc1)[C@@H]1[C@@H](CO)[C@@H]2Cn3c(ccc(C4=CCCCC4)c3=O)[C@H]1N2	none (no result: CAL PDZ FP-1, CAL PDZ FP-2)
C[C@@H]1CN([C@H](C)CO)C(=O)c2cc(NC(=O)Nc3ccc4c(c3)OCO4)ccc2O[C@@H](C)CCCCO[C@H]1CN(C)S(=O)(=O)c1ccc(Cl)cc1	DENV2 CPE 38.2 (no result: CAL PDZ FP-1, CAL PDZ FP-2)
C[C@@H]1CCCCO[C@@H](CN(C)C(=O)Nc2ccc(F)cc2)[C@@H](C)CN([C@H](C)CO)C(=O)c2cc(NC(=O)CCCN(C)C)ccc2O1	none (no result: CAL PDZ FP-1, CAL PDZ FP-2)
O=C(NCCOc1ccccc1)C1CCC(=O)N(CCCN2CCOCC2)C1 (stereo unspecified)	none
O=C(CN1CCN(C(=O)C2CCCO2)CC1)Nc1ccc(Cl)cc1 (stereo unspecified)	CAL PDZ FP-2 33
CCc1ccccc1OCC(=O)NNCC(=O)Nc1cccc(C#N)c1	DENV2 CPE 41
C[C@H](CO)N1C[C@H](C)[C@H](CN(C)S(=O)(=O)c2ccc(Cl)cc2)OCCCC[C@H](C)Oc2ccc(NC(=O)NC3CCCCC3)cc2C1=O	DENV2 CPE 50.2 (no result: CAL PDZ FP-1, CAL PDZ FP-2)
C=CCn1c(SCC(=O)NC2CCCCC2)nnc1-c1ccccn1	CAL PDZ FP-2 122
C[C@H]1CN([C@@H](C)CO)C(=O)c2cc(C#CCC3CCCC3)cnc2O[C@H]1CN(C)C(=O)c1cnccn1	SIRT5 inh 23.6 (no result: CAL PDZ FP-1, CAL PDZ FP-2)
CN(Cc1ccccc1)C(=O)c1nc2ccccn2c1CN1CCC(N2CCOCC2)CC1	SIRT5 inh 15
COc1ccc(NC(=O)N[C@@H]2CC[C@H](CCNC(=O)Cc3ccncc3)O[C@H]2CO)cc1	none (no result: CAL PDZ FP-1, CAL PDZ FP-2)
C=CCN(c1ccc(F)cc1)S(=O)(=O)c1cc(C(=O)OCC(=O)N(C)C2CCS(=O)(=O)C2)ccc1Cl (stereo unspecified)	CAL PDZ FP-2 40
Cc1noc(C)c1S(=O)(=O)Nc1cccc2c1O[C@H](CN(C)S(C)(=O)=O)[C@H](C)CN([C@H](C)CO)C2=O	none (no result: CAL PDZ FP-1, CAL PDZ FP-2)
